rRNA inh HTS: selective bacterial rRNA inhibition in E. coli; E. coli WT GFP vs humanized-ribosome RFP mutants, fluorescence, 24 h; hits give low values; DMSO median 0, no signal -100; GFP signal change (wild-type ribosome), % (concentration not given with the values); 350,000 tested, 1.6% active; AID 720706;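 active = significant combined selectivity score with lowered wild-type GFP, culture density cut under 30%, mutant RFP and density less affected; inactive = any of these conditions unmet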
PglD DTNB: inhibitors of Campylobacter jejuni PglD acetyltransferase; purified PglD enzyme, DTNB colorimetric CoA detection; inhibition, % at 12.5 µM; 360,000 tested, 0.098% active; in the data active = inhibition above about 16%, passing the limit was not always enough; inconclusive = no clear call, values can overlap the other calls
XiGFP reactiv: activators of X-chromosome reactivation in mouse fibroblasts | XiGFP mouse fibroblasts, % GFP-positive cells imaging, 3 d; cells co-treated with 5-aza-dC sensitizer; scaled so ellipticine positive control = 100% | activation, % at 7.58 µM | 360,000 tested, 0.055% active;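 active = mean normalized replicate activation at least 10% and every replicate at or above 10%; inconclusive = only one of the two criteria met; inactive = mean below 10% and not all replicates reach 10%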
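Schedule: 3 d treatment, 15 min room-temperature fixation; system: 68-5-11 XiGFP fibroblast line; buffer or medium: DMEM plus 5-aza-dC sensitizer; control set: ellipticine 6 µM positive control; compound: one concentration, pinned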
RAD52 anneal inh: blocks human RAD52 DNA annealing | recombinant RAD52 DNA annealing, FRET fluorescence | inhibition, % at 18.7 µM | 360,000 tested, 0.46% active | AID 651710;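 active = every replicate showing at least 50% inhibition; inconclusive = mean inhibition at least 50% but not in every replicate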
RAD54 branch: RAD54 (human) branch migration inhibition | Q92698 | RAD54 Holliday junction branch migration, FAM/BHQ fluorescence | inhibition, % at 10.4 µM | 360,000 tested, 0.14% active;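 active = mean normalized replicate activity at least 40 and at least half of replicates scoring 40 or more; inconclusive = only one of the two criteria met; inactive = mean below 40 and under half of replicates reaching 40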;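 note: inhibitors cause a drop in the FAM fluorescence signal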
E-selectin induc: E-selectin induction on HUVECs; 260,000 tested, 0.37% active; activation, % at 7.58 µM; P16581; HUVEC E-selectin immunofluorescence imaging; normalized: neutral wells 0, TNF-alpha wells 100;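 active = mean E-selectin-positive cell signal at least 10% of the positive control, reached in at least 60% of replicates, without over 20% cell loss; inconclusive = no rule given, readout overlaps actives, possibly toxicity-flagged; inactive = the rest, including those meeting only one limit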
Target sequence (P16581 whole entry, looked up): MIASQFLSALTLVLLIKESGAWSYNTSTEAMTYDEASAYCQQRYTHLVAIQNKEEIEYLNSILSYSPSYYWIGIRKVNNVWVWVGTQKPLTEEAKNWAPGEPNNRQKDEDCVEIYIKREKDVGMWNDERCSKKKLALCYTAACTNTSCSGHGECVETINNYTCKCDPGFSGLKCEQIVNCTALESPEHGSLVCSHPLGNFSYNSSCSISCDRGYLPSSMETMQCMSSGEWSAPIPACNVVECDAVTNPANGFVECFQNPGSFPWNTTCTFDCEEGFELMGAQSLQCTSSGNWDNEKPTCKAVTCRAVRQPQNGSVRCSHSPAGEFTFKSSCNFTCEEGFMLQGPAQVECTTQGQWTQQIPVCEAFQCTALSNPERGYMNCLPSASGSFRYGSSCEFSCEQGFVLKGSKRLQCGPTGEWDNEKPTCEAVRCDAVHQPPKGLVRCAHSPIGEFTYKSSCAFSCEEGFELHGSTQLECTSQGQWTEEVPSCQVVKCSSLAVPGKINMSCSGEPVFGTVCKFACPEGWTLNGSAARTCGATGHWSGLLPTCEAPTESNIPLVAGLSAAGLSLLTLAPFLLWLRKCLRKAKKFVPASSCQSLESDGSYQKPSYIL
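Test system: HUVEC | Signal: Immunofluorescence imaging | Read-out: Percent E-selectin-positive cells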
AID977621: growth inhibition of wild-type GFP E. coli, dose response, H69 mutant RFP, cherry-pick. AID 977621. E. coli wild-type GFP strain growth, fluorescence, 24 h. shares compounds with rRNA inh HTS. 1,900 tested, under 10 active. activity change, negative = inhibition at 50 µM;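 active = Wild-type ribosome reporter drop at least double the humanized mutant ribosome reporter drop, growth loss under a set limit; inconclusive = no clear call, values can overlap the other calls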;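 note: wild-type GFP and H69 mutant RFP strains grown together 50/50 in each well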
AID977628: E. coli growth inhibition, wild-type GFP versus h24 humanized RFP strain, dose response, h24 mutant RFP vs wild-type GFP, cherry-pick; shares compounds with rRNA inh HTS; E. coli WT GFP strain growth, fluorescence, 24 h; activity change, negative = inhibition at 50 µM; 1,900 tested, under 10 active; AID 977628;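 active = compound lowering the normal-ribosome reporter at least twice as much as the humanized-ribosome reporter, growth loss under a set limit; inconclusive = no clear call, values can overlap the other calls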;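 note: wild-type GFP and h24 humanized RFP strains co-cultured 1 to 1 per well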
Numbers stand for hits; - = inactive; ? = inconclusive; . = not tested or not shown. Most compounds without a hit are left out; they make up all but 2% or so of the library.

SMILES	rRNA inh HTS	PglD DTNB	XiGFP reactiv	RAD52 anneal inh	RAD54 branch	E-selectin induc	AID977621	AID977628
O=C(COc1ccc(Br)cc1)Nc1ccc(C(=O)Nc2ccccc2C(=O)O)cc1	-28	-	-	-	-	.	-	-
Cc1cc(C)cc(NC(=O)c2cccc(NC(=O)c3ccco3)c2)c1	-24	-	-	-	-	-	-	.
CCOC(=O)C1=CCN(S(=O)(=O)c2cccc(Cl)c2)C1c1cccc(Cl)c1 (stereo unspecified)	-	.	-	-	.	-	.	.
O=C(Nc1ccc(F)cc1)N1CCCCN2[C@H](CO)[C@@H](c3ccc(-c4ccccc4F)cc3)[C@@H]2C1	.	-	.	-	-	.	.	.
COc1ccc(CN2CCN(Cc3ccco3)CC2)cc1	-	-	-	-	-	-	.	.
Cn1c(CCN2CCOCC2)nc2cc(NC(=O)c3cccs3)ccc21	-18	.	-	-	.	.	-	?
Fc1ccc(NC(=S)NCCN2CCOCC2)cc1	-	.	-	-	.	-	.	.
O=C(CCN1CCCCC1)NCC[C@@H]1CC[C@@H](NC(=O)C2CC2)[C@@H](CO)O1	-	-	-	-	-	-	.	.
C[C@@H]1CN([C@@H](C)CO)C(=O)c2cc(NC(=O)Nc3cccc4ccccc34)ccc2O[C@@H](C)CCCCO[C@H]1CN(C)C	-	-	-	-	-	-	-	-
COc1cccc(C(=O)NC2CC3CCCC(C2)N3S(=O)(=O)c2ccccc2)c1 (stereo unspecified)	-31	.	-	-	.	-	?	.
OC[C@@H]1[C@@H](c2ccc(-c3cccnc3)cc2)[C@H]2CN(Cc3ccccn3)CCCCN12	-	-	-	.	-	-	.	.
C[C@@H]1CCCCO[C@@H](CN(C)C(=O)c2ccccc2)[C@H](C)CN([C@@H](C)CO)C(=O)c2cc(NC(=O)Cc3ccccc3)ccc2O1	-25	-	-	-	-	-	.	?
CC(=O)Nc1ccc(NS(=O)(=O)c2ccc(Cl)s2)cc1	-20	.	-	-	.	-	.	?
Cc1cc(NC(=O)CS(=O)(=O)c2cn(Cc3ccccc3Cl)c3ccccc23)no1	.	-	.	.	-	.	.	.
COc1ccccc1CNC(=O)c1cc2sccc2n1C	-20	.	.	-	.	.	-	.
Cc1ccc(NCC(=O)c2ccc(C)cc2)cc1	-18	-	-	-	-	-	-	-
COc1ccc(C#Cc2ccc3c(c2)O[C@H](CN(C)C(=O)Nc2cccc(OC)c2)[C@H](C)CN([C@@H](C)CO)S3(=O)=O)cc1	-	-	-	-	-	-	.	.
CS(=O)(=O)Nc1ccccc1C(=O)NCCSc1ccccc1	-22	-	-	-	-	-	-	-
CC1CCCCN1CC(O)COCCC12CC3CC(CC(C3)C1)C2 (stereo unspecified)	-29	-	-	-	-	-	-	.
C[C@@H]1CCCCO[C@H](CN(C)C)[C@@H](C)CN([C@H](C)CO)C(=O)c2cc(NC(=O)Nc3cccc4ccccc34)ccc2O1	-	-	-	-	-	-	-	?
Cc1ccc(-c2c[n+](CC(=O)OCc3ccccc3)c3n2CCC3)cc1	-14	-	-	-	-	.	-	-
CCC(=O)N[C@@H]1C=C[C@@H](CC(=O)OC)O[C@H]1CO	-	-	-	-	-	-	.	.
Nc1ccc(C(=O)OCCc2ccccc2)cc1	-30	-	-	-	-	-	-	-
C[C@@H]1CN([C@H](C)CO)C(=O)c2c(c3ccccc3n2C)-c2ccccc2CO[C@@H]1CN(C)Cc1ccc(C(=O)O)cc1	-	-	-	-	-	-	.	.
C[C@H](CO)N1C[C@H](C)[C@@H](CN(C)C(=O)Nc2ccc(C(F)(F)F)cc2)OCCCC[C@H](C)Oc2ccc(NC(=O)CCC(F)(F)F)cc2C1=O	-	-	-	-	-	-	.	.
SMILES	rRNA inh HTS	PglD DTNB	XiGFP reactiv	RAD52 anneal inh	RAD54 branch	E-selectin induc	AID977621	AID977628
C[C@@H]1CN(C)C(=O)Cc2ccccc2O[C@@H]1CN(C)S(C)(=O)=O	-	.	-	.	.	.	.	.
O=C(Cc1ccccn1)NCC[C@@H]1CC[C@@H](NC(=O)Nc2ccc(F)cc2)[C@@H](CO)O1	-	-	-	-	-	-	.	.
Cc1ccc(S(=O)(=O)Nc2ccc3c(c2)C(=O)N([C@H](C)CO)C[C@H](C)[C@@H](CN(C)C)O3)cc1	-	-	-	-	-	-	.	.
CSc1nc2nc3c(cc2c(=O)n1-c1ccccc1C)CCCC3	-30	-	-	-	-	-	-	-
CN(C)C(=O)c1cccc(-c2ccc3c(c2)[C@H]2[C@H](CCN2C(=O)C2CCC2)[C@H](CO)N3)c1	-	.	-	-	.	-	.	.
Cc1cc(N2CCN(Cc3nc(-c4ccc(Cl)cc4)oc3C)CC2)cc(C)n1	-	-	-	-	-	-	.	.
Cc1cc(NC(=O)CS(=O)(=O)c2cn(Cc3cccc(Br)c3)c3ccccc23)no1	-21	-	-	-	-	-	-	.
O=C(Nc1ccc(Nc2ccccc2)cc1)c1c(F)c(F)c(F)c(F)c1F	-	-	-	-	-	.	.	.
COc1ccc(NC(=O)Nc2ccc3c(c2)C(=O)N([C@H](C)CO)C[C@@H](C)[C@H](CN(C)CC2CC2)OCCCC[C@H](C)O3)cc1	-	.	-	-	.	-	.	.
Cc1cccc(-c2ccc(C3[C@H]4CNC[C@@H]3N4C(=O)Nc3ccccc3Cl)cc2)c1 (stereo partly specified)	-	.	-	.	.	-	.	.
CC(=O)NS(=O)(=O)c1ccc(NC(=O)COc2ccc(C(=O)c3ccccc3)cc2)cc1	-27	-	-	-	-	.	?	.
CC1Cc2ccccc2N1C(=O)COc1ccc2c(c1)OCO2 (stereo unspecified)	-22	-	-	-	-	-	.	-
O=C(NNC(=O)c1ccccc1OCc1ccc(F)cc1)c1ccccc1O	.	-	-	-	-	-	.	.
O=C(Nc1cccc(Cl)c1)N1C[C@H]2[C@@H](c3ccccc31)[C@H](CO)N2Cc1ccncc1	-29	-	-	-	-	-	.	?
COc1ccc(CNC(=O)C[C@@H]2CC[C@@H]3[C@@H](COc4ccc(NC(=O)C5CC5)cc4C(=O)N3C)O2)cc1	-	-	-	-	-	-	.	.
COc1ccc(CCCc2nc3ccccc3[nH]2)cc1	-22	.	30	-	.	-	-	?
Cc1ccc(Nc2nc(C(=O)NCC3CCCO3)cs2)cc1 (stereo unspecified)	-42	.	-	-	.	-	-	-
Cc1ccc(NC(=O)CCCSc2ccccc2)cc1S(=O)(=O)N1CCOCC1	-24	-	-	-	-	-	-	.
Brc1ccc(Nc2ncnc3[nH]ncc23)cc1	-20	-	-	-	-	-	-	.
